Data published in ChEMBL document CHEMBL1143425, “Paradoxical growth effect of caspofungin observed on biofilms and planktonic cells of five different Candida species” (2007).
Converted amounts (≈) assume the structure as drawn. The source made the active and inactive calls.

Columns and labels:
Candida albicans [1] = assay: Antimicrobial activity against Candida albicans BR-A2 grown as planktonic cell after 48 hrs by XTT reduction assay; format: functional
Outline: (§1)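 Planktonic broth microdilution followed CLSI M27-A2, with caspofungin dissolved in water. After 48 h, XTT-menadione was added to the wells and plates were kept 1 h at 35°C in the dark. Plates were then centrifuged and supernatant A490 was read. MIC was the lowest concentration giving a 50% decrease in metabolic activity versus drug-free control. Paradoxical growth was defined as ≥20% of control activity above the MIC.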

Candida tropicalis [2] = assay: Antimicrobial activity against Candida tropicalis BR-A14 grown as planktonic cell assessed as concentration producing paradoxical growth after 48 hrs by XTT reduction assay; format: functional
Outline: (§2)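 Planktonic broth microdilution followed CLSI M27-A2, with caspofungin dissolved in water. After 48 h, XTT-menadione was added to each well and plates were incubated 1 h at 35°C in the dark. Cells were pelleted by centrifugation and the supernatant was read at 490 nm. MIC was the lowest concentration giving a 50% drop in metabolic activity versus the drug-free control. PG was ≥20% of drug-free activity above the MIC.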

Candida parapsilosis [3] = assay: Antimicrobial activity against Candida parapsilosis BR-A30 grown as planktonic cell assessed as paradoxical growth after 48 hrs by XTT reduction assay; format: functional, organism-based; outline: as §2
Candida metapsilosis [4] = assay: Antimicrobial activity against Candida metapsilosis BR-A42 grown as planktonic cell after 48 hrs by XTT reduction assay; format: functional; settings: Lodderomyces metapsilosis
Outline: (§3)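 Planktonic cells were tested by CLSI M27-A2 broth microdilution with caspofungin in water, incubated 48 h. XTT-menadione was added to each well, plates were held 1 h at 35°C in the dark and centrifuged, and supernatant absorbance was read at 490 nm. MIC was defined as 50% decrease in metabolic activity versus drug-free control. PG was defined as ≥20% of control activity at concentrations above MIC.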

Candida orthopsilosis [5] = assay: Effect on morphology in Candida orthopsilosis grown as biofilm assessed as inhibition of hyphae and pseudohyphae at 32 ug/ml after 48 hrs; format: functional, organism-based
Outline: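 Biofilms formed in RPMI 1640 wells were exposed to caspofungin for 48 h and compared with drug-free control wells. Wells were examined in the plate under an inverted light microscope at ×200 and photographed.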

Candida tropicalis [6] = assay: Antimicrobial activity against Candida tropicalis BR-A24 grown as biofilm assessed as concentration producing paradoxical growth after 48 hrs by XTT reduction assay; format: functional
Outline: (§4)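 Clinical isolates were grown overnight (18 h, 35°C, 120 rpm) in RPMI 1640 with MOPS, pH 7.0, then washed and set to ~1 × 10^7 cells/ml. Cells attached for 1.5 h at 37°C, 75 rpm, then biofilms grew 24 h. Caspofungin was given as doubling dilutions of 2–1,024 μg/ml for 48 h at 35°C, 75 rpm. Read-out was XTT-menadione in PBS, 1 h at 35°C in the dark, A490, cell-free blank subtracted. MIC was a 50% drop in activity versus drug-free; PG was >50% of control above MIC. Run in duplicate.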

Candida metapsilosis [7] = assay: Antimicrobial activity against Candida metapsilosis BR-A43 grown as biofilm assessed as concentration producing paradoxical growth after 48 hrs by XTT reduction assay; format: functional
Outline: (§5)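 Sabouraud-grown cells were shaken overnight (18 h, 120 rpm, 35°C) in RPMI 1640 with MOPS at pH 7.0, then washed and set at ~1 × 10^7 cells/ml. Attachment lasted 1.5 h at 37°C, and growth ran 24 h before challenge. Caspofungin was added in RPMI at 2–1,024 μg/ml (10 doublings) for 48 h at 35°C with shaking. XTT-menadione was read at 490 nm after 1 h at 35°C in the dark, with blank wells subtracted. MIC was taken as 50% reduction versus drug-free wells, and PG as >50% of control above MIC. Assays were run in duplicate.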

Candida parapsilosis [8] = assay: Antimicrobial activity against Candida parapsilosis BR-A27 grown as planktonic cell after 48 hrs by XTT reduction assay; format: functional; settings: Lodderomyces parapsilosis; outline: as §1
Candida parapsilosis [9] = assay: Antimicrobial activity against Candida parapsilosis BR-A31 grown as planktonic cell assessed as paradoxical growth after 48 hrs by XTT reduction assay; format: functional, organism-based; outline: as §2
Candida parapsilosis [10] = assay: Antimicrobial activity against Candida parapsilosis 22019 grown as biofilm assessed as concentration producing paradoxical growth after 48 hrs by XTT reduction assay; format: functional; outline: as §5
Candida tropicalis [11] = assay: Effect on morphology in Candida tropicalis grown as planktonic cells assessed as rounding and clumping at 8 ug/ml after 48 hrs; format: functional, organism-based
Outline: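 Clinical isolates were tested by CLSI M27-A2 broth microdilution with caspofungin dissolved in sterile water. After 48 h incubation, cells were taken from drug-containing and drug-free control wells. They were examined by light microscopy at ×400 for hyphae or pseudohyphae, rounding or clumping, and enlarged globose cells.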

Candida tropicalis [12] = assay: Antimicrobial activity against Candida tropicalis BR-A8 grown as planktonic cell assessed as concentration producing paradoxical growth after 48 hrs by XTT reduction assay; format: functional; outline: as §2
Candida parapsilosis [13] = assay: Antimicrobial activity against Candida parapsilosis BR-A26 grown as planktonic cell assessed as concentration producing paradoxical growth after 48 hrs by XTT reduction assay; format: functional; outline: as §2
Candida orthopsilosis [14] = assay: Antimicrobial activity against Candida orthopsilosis BR-A38 grown as biofilm after 48 hrs by XTT reduction assay; format: functional; settings: Lodderomyces orthopsilosis; outline: as §5
Candida orthopsilosis [15] = assay: Antimicrobial activity against Candida orthopsilosis BR-A33 grown as biofilm after 48 hrs by XTT reduction assay; format: functional; settings: Lodderomyces orthopsilosis
Outline: (§6)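 Isolates were grown on Sabouraud agar (30°C, 24 h), then overnight in RPMI 1640 with MOPS, pH 7.0, at 35°C with shaking. Cells were washed and set to ~1 × 10^7 cells/ml, attached 1.5 h at 37°C, and grown 24 h. Biofilms were then exposed to caspofungin in 10 twofold dilutions (2–1,024 μg/ml) for 48 h at 35°C with shaking. Read-out was XTT-menadione, 1 h, 35°C, dark, A490, cell-free blank subtracted. MIC was the 50% drop in activity versus drug-free control. Tested in duplicate.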

Candida tropicalis [16] = assay: Antimicrobial activity against Candida tropicalis BR-A20 grown as planktonic cell after 48 hrs by XTT reduction assay; format: functional; outline: as §2
Candida albicans [17] = assay: Antimicrobial activity against Candida albicans BR-A7 grown as biofilm assessed as concentration producing paradoxical growth after 48 hrs by XTT reduction assay; format: functional; outline: as §5
Candida tropicalis [18] = assay: Antimicrobial activity against Candida tropicalis BR-A14 grown as biofilm after 48 hrs by XTT reduction assay; format: functional; outline: as §4
Candida parapsilosis [19] = assay: Antimicrobial activity against Candida parapsilosis 22019 grown as biofilm after 48 hrs by XTT reduction assay; format: functional; settings: Lodderomyces parapsilosis, 22019, 48 h; outline: as §6
Candida orthopsilosis [20] = assay: Antimicrobial activity against Candida orthopsilosis BR-A36 grown as biofilm assessed as concentration producing paradoxical growth after 48 hrs by XTT reduction assay; format: functional; outline: as §5
Candida albicans [21] = assay: Antimicrobial activity against Candida albicans BR-A7 grown as biofilm after 48 hrs by XTT reduction assay; format: functional; outline: as §6
Candida albicans [22] = assay: Antimicrobial activity against Candida albicans BR-A1 grown as planktonic cell assessed as paradoxical growth after 48 hrs by XTT reduction assay; format: functional, organism-based; outline: as §3
Candida tropicalis [23] = assay: Antimicrobial activity against Candida tropicalis BR-A8 grown as biofilm after 48 hrs by XTT reduction assay; format: functional; outline: as §6
Candida tropicalis [24] = assay: Antimicrobial activity against Candida tropicalis BR-A24 grown as planktonic cell assessed as paradoxical growth after 48 hrs by XTT reduction assay; format: functional, organism-based; outline: as §2
Candida orthopsilosis [25] = assay: Antimicrobial activity against Candida orthopsilosis BR-A32 grown as planktonic cell assessed as paradoxical growth after 48 hrs by XTT reduction assay; format: functional, organism-based; outline: as §3

## CC[C@H](C)C[C@H](C)CCCCCCCCC(=O)N[C@H]1C[C@@H](O)[C@@H](NCCN)NC(=O)[C@@H]2[C@@H](O)CCN2C(=O)[C@H]([C@H](O)CCN)NC(=O)[C@H]([C@H](O)[C@@H](O)c2ccc(O)cc2)NC(=O)[C@@H]2C[C@@H](O)CN2C(=O)[C@H]([C@@H](C)O)NC1=O [CASPOFUNGIN]
Candida albicans [1]
  MIC: 0.5 µg/mL (≈ 0.457 µM)
Candida tropicalis [2]
  Activity: 8 µg/mL
Candida parapsilosis [3]
  Activity: inactive
Candida metapsilosis [4]
  MIC: 1 µg/mL (≈ 0.915 µM)
Candida orthopsilosis [5]
  Activity: Active
Candida tropicalis [6]
  Activity: 8 µg/mL
Candida metapsilosis [7]
  Activity: 16 µg/mL
Candida parapsilosis [8]
  MIC: 2 µg/mL (≈ 1.83 µM)
Candida parapsilosis [9]
  Activity: inactive
Candida parapsilosis [10]
  Activity: 16 µg/mL
Candida tropicalis [11]
  Activity: Active
Candida tropicalis [12]
  Activity: 8 µg/mL
Candida parapsilosis [13]
  Activity: 16 µg/mL
Candida orthopsilosis [14]
  MIC: 512 µg/mL (≈ 468 µM)
Candida orthopsilosis [15]
  MIC: 2 µg/mL (≈ 1.83 µM)
Candida tropicalis [16]
  MIC: 0.5 µg/mL (≈ 0.457 µM)
Candida albicans [17]
  Activity: 16 µg/mL
Candida tropicalis [18]
  MIC: 256 µg/mL (≈ 234 µM)
Candida parapsilosis [19]
  MIC: 2 µg/mL (≈ 1.83 µM)
Candida orthopsilosis [20]
  Activity: 16 µg/mL
Candida albicans [21]
  MIC: 2 µg/mL (≈ 1.83 µM)
Candida albicans [22]
  Activity: Active
Candida tropicalis [23]
  MIC: 2 µg/mL (≈ 1.83 µM)
Candida tropicalis [24]
  Activity: Active
Candida orthopsilosis [25]
  Activity: inactive
